# Only some compounds are listed: those with a hit (about 5.3% of all), similar ones and a draw of the others.
# T cruzi repl – blocks replication of Trypanosoma cruzi | T. cruzi beta-gal in NIH3T3, luminescence, 90 h | inhibition, % (no concentration beside the values) | 300,000 tested, 1.4% active;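 active means mean inhibition across valid replicates above about 55%, limit read from the data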;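 further: signal also drops with host cell toxicity which is not excluded here; 0% = plate median of DMSO wells and 100% = zero luminescence signal; higher percent means less beta-gal luminescence so fewer parasites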
#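 Read-out: Parasite load inhibition, % | Test system: Mouse NIH/3T3 fibroblasts infected with β-gal-expressing T. cruzi Tulahuen C4 | Amount: 5,000 cells/well | Medium: DMEM, 2% fetal bovine serum | Signal: GalScreen β-gal luminescence, detergent lysis, 60 min | Timing: 3 h attach, ≥90 h co-culture | Also added: Tulahuen C4 trypomastigotes, 5000/well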
# Beta cell apopt – beta cell apoptosis inhibition; INS-1E cytokine-induced death, ATP luminescence, 48 h; percent of positive-control rescue, neutral wells zero; protection from apoptosis, % (no concentration beside the values); 300,000 tested, 0.8% active; AID 435005;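 active means Every replicate reaches about 75%, or at least half do and their mean reaches it too, limit read from the data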;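 further: 0% = cytokine-treated negative control wells and 100% = positive control rescue; higher means more ATP so stronger rescue from cytokine killing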
# NLRP3 yeast inh – inhibitors of NALP3 inflammasome in yeast; 330,000 tested, 0.39% active; Yeast reconstituted NLRP3/ASC/caspase-1, beta-gal luminescence, 24 h; inhibition, % at 10 µM;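 active means inhibition of 50% or more; inactive means inhibition below 50%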;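 further: plate controls were induced DMSO wells for no effect and uninduced yeast grown without galactose for full effect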
# CSC inhib – blocks cancer stem cells. cancer stem cell-like cells viability, luminescence. inhibition, % at 7.5 µM. 300,000 tested, 1.1% active; in the data active means inhibition above about 75%; tested in HMLE shEcad cells
# Mdm2 MdmX PPI – inhibitors of human Mdm2/MdmX interaction | O15151+Q00987 | SaOS-2 split-luciferase Mdm2/MdmX complementation, luminescence | inhibition, % at 8 µM | 330,000 tested, 3% active | AID 485346;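 active means inhibition of at least 50% at 8 µM in the primary screen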
# Calb FLC – affects C. albicans growth with fluconazole; C. albicans CaCi-2 + fluconazole, Alamar Blue growth, 48 h; growth inhibition, % (test concentration not listed); 300,000 tested, 0.57% active;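 active means growth inhibition above about 58% in most replicates, limit read from the data, passing the limit was not always enough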;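 further: all wells also contain fluconazole at 8 µg/ml as a sub-toxic cotreatment; 0% = median of DMSO wells and 100% = median of geldanamycin control wells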
# NALP3 yeast conf – confirmation of NALP3 inhibitors in yeast; shares compounds with NLRP3 yeast inh; yeast expressing human NALP3, luminescence; inhibition, % at 10 µM; 1,300 tested, 81% active; in the data active means inhibition above about 48%
# Casp1-ASC yeast – counter-screen for NALP3 inhibitors: yeast caspase-1-ASC. shares compounds with NLRP3 yeast inh. yeast expressing Caspase-1-ASC, luminescence counter screen. inhibition, % at 10 µM. 1,000 tested, 66% active
# NALP3 retest – yeast NALP3 inhibition, confirmed on retest; yeast expressing human NALP3, luminescence read-out; inhibition, % at 10 µM; 1,000 tested, 53% active; shares compounds with NLRP3 yeast inh
# * marks the source's active call; other numbers are inactive results; ? = inconclusive; · = no result given. Unless noted, no stated cut-off is given here; in the data, active means inhibition above about 50%; inactive means the rest.
SMILES,T cruzi repl,Beta cell apopt,NLRP3 yeast inh,CSC inhib,Mdm2 MdmX PPI,Calb FLC,NALP3 yeast conf,Casp1-ASC yeast,NALP3 retest
CCOCCCNC(=S)N1CCN(c2nc(-c3ccccc3)cs2)CC1,-4,·,28,1,26,9,·,·,·
O=C(N/N=C/C(Cl)=C\c1ccccc1)c1ccco1,-9,-2,59*,-6,-52,6,61*,74*,56*
COC(=O)c1sccc1Oc1ccc(Cl)cc1N1C(=O)CCC1=O,11,·,19,17,1,-2,·,·,·
O=C(/C=C/c1ccccc1Br)c1ccc2c(c1)OCO2,-9,3,62*,24,-13,7,60*,20,29
O=c1c2ccccc2nc(-c2ccc([N+](=O)[O-])cc2)n1O,-3,5,58*,3,-26,61,74*,51*,58*
Brc1ccc(-n2cnc(-c3ccccc3)c2)cc1,-4,6,52*,15,-173,-1,77*,36,51*
COc1ccc(-c2cc3nc4n(c(=O)c3s2)CCC4)cc1,-14,9,53*,16,34,?,72*,35,36
O=C(c1ccccn1)c1conc1C(=O)c1ccc(Br)cc1,-13,5,69*,-6,-12,18,83*,84*,60*
O=C(CN1CCCCCCC1)Nc1cc(Cl)cc(Cl)c1,4,4,51*,-11,17,-15,23,·,·
COc1cc(/C=C/C(=O)OCC(=O)NCCc2ccccc2)ccc1OC(F)F,-6,0,5,-5,5,-1,·,·,·
CN(C1CCCC1)C1CCN(C(=O)CNC(=O)/C=C/c2ccccc2)CC1,14,0,17,·,-32,-13,·,·,·
Cc1cc2nc(C)c(=O)n(C)c2cc1C,-6,2,21,-13,13,-8,·,·,·
Cc1cc(Cl)c2oc(C(=O)N(C)Cc3ccon3)c(C)c2c1,34,2,50*,15,-131,-12,48*,41,47
Cc1ccc(C(=O)NNC(=S)NC(=O)c2ccc(Cl)cc2)cc1,-6,19,71*,26,42,-7,78*,74*,72*
CC(C)(c1cc(Br)c(O)c(Br)c1)c1cc(Br)c(O)c(Br)c1,·,9,53*,103*,33,·,49*,·,·
Cc1ccc(/C=N/N(C)S(=O)(=O)c2ccc(C)cc2)cc1,18,·,51*,23,18,-4,58*,58*,33
COc1cccc(CCc2nnc(CCC(=O)N3CCCC3c3nccs3)o2)c1 (stereo not given),-12,3,-8,10,-8,-13,·,·,·
CC(C)CN(C(=O)COC(=O)C1CC1)c1c(N)n(Cc2ccccc2)c(=O)[nH]c1=O,-5,0,7,-3,7,8,·,·,·
Oc1cccc(-c2nc3ccccc3s2)c1,-8,·,73*,8,-147,-23,84*,82*,69*
COc1ccc(Br)cc1CN1CCN(C(=O)c2ccc(OC)c(OC)c2)CC1,-3,-6,13,-5,-5,-5,·,·,·
COc1ccc2c(=O)c3ccccc3oc2c1,-6,1,57*,-4,-29,3,68*,48,45
CNC(=S)N1CCN(CCNC2=CC(=O)CC(C)(C)C2)CC1,-4,5,11,-2,12,1,·,·,·
O=C(NC(=S)Nc1cccc([N+](=O)[O-])c1)c1ccccc1,4,11,51*,-5,-30,31,64*,43,39
CCOc1ccc(S(=O)(=O)Nc2ccc(Cl)cn2)c(C)c1C,-14,5,60*,-14,17,33,77*,64*,50
COc1ccccc1CNC(=O)/C=C/c1ccc(S(=O)(=O)NCc2ccco2)cc1,-13,9,18,-5,-2,0,·,·,·
SMILES,T cruzi repl,Beta cell apopt,NLRP3 yeast inh,CSC inhib,Mdm2 MdmX PPI,Calb FLC,NALP3 yeast conf,Casp1-ASC yeast,NALP3 retest
O=C(CCNc1ccccc1)c1ccc2c(c1)OCO2,-2,2,56*,0,-88,-18,64*,64*,46
O=C(Nc1cccc(Br)c1)c1cc2ccccc2o1,2,-8,64*,19,-166,-20,62*,48,60*
CCOc1ccc(C(=O)NCCNC(=O)c2ccc(OCC)cc2)cc1,-8,0,11,-10,-13,0,·,·,·
Cn1c(=O)oc2cc(S(=O)(=O)N3CCCC(C(=O)Nc4ccccn4)C3)ccc21 (stereo not given),-5,0,8,-13,18,2,·,·,·
COc1cccc(/C=N/NC(=O)C(=O)Nc2ccccc2OC(F)(F)C(F)F)c1,0,1,11,2,2,1,·,·,·
CNS(=O)(=O)c1cc(NC(=O)c2cnc(SC)n2-c2ccccc2)ccc1C,1,2,0,-9,18,2,·,·,·
CCCCN(CCCNC(=O)C1CCN(S(=O)(=O)N2CCOCC2)CC1)c1ccccc1,-1,-1,-1,-11,11,?,·,·,·
COc1ccc(Nc2nc(NCCO)nc(OC)n2)cc1,-19,-3,19,-3,-32,-2,·,·,·
CCC(C)NC(=S)Nc1ccccc1 (stereo not given),-6,·,1,·,20,-5,·,·,·
Cc1onc(-c2ccccc2)c1C(=O)N/N=C/c1c[nH]c2ccccc12,-26,-3,-4,-8,-8,-5,·,·,·
CO/N=C(\Cn1ncc(N2CCCC2)c(Br)c1=O)c1ccc(Cl)cc1,3,-12,77*,6,10,-7,69*,78*,57*
Cc1ccc(NC(=O)CCC(=O)N2CCC(C)CC2)c([N+](=O)[O-])c1,3,3,20,-5,11,6,·,·,·
CC(C)CCNC(=S)Nc1ccc([N+](=O)[O-])cc1,9,38,63*,-1,17,-46,-7,·,·
CC(=O)Nc1cccc(-c2cc(-c3c(Cl)cccc3Cl)no2)c1,53,-6,52*,24,14,7,47,53*,52*
Brc1ccc(-c2cn3c(n2)SCC3)cc1,5,-3,59*,-14,-96,-32,64*,63*,61*
CCC(C)Sc1cccc(-c2nc3cnccn3c2NC2CCCCC2)c1 (stereo not given),·,·,9,·,19,·,·,·,·
CSc1ncc(C(=O)Nc2ccccc2)cn1,0,2,59*,-5,-13,5,72*,57*,55*
CCCCCCC(=O)NNC(=O)c1c(O)c2ccccc2n(CC)c1=O,10,-1,24,10,5,-2,·,·,·
Cc1ccccc1NC(=O)c1ccc(Nc2c([N+](=O)[O-])cc([N+](=O)[O-])c3ccccc23)cc1,63*,31,56*,34,44,26,-9,·,·

# High-throughput results from PubChem BioAssay.
